Measured values from different studies.
Lines come from different studies, so protocols differ.
Target: Serine/threonine-protein kinase MAK (MAK, Homo sapiens, UniProt P20794)
Sequence (P20794 1-623, as in one of the studies): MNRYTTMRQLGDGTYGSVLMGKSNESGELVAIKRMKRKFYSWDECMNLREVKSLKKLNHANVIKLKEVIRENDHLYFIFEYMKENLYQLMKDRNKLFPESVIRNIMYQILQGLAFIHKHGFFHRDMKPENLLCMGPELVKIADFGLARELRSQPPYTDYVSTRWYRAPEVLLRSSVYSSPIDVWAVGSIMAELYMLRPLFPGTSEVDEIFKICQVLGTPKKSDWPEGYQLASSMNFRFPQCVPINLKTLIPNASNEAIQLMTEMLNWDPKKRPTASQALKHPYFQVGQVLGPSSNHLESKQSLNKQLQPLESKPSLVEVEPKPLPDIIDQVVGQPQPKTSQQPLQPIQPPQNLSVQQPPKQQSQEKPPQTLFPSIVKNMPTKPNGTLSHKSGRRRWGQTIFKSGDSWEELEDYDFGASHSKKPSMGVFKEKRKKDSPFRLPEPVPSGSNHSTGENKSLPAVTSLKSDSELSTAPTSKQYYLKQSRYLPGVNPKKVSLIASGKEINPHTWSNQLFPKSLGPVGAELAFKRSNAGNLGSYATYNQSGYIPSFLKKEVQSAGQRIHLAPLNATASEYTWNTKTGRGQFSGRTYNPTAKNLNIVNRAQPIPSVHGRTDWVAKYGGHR

| Structure (SMILES) | test | setting | remaining binding [%] |
| --- | --- | --- | --- |
| FC(F)(F)Oc1cccc(-c2cnc3ccc(-c4ccncc4)nn23)c1 | cell-free assay, competition with immobilised ligand | 5 µM | 99 |
| O=C1CCc2cc(Nc3cc(OC4CCOCC4)c([N+](=O)[O-])cc3Cl)ccc2N1 | cell-free assay, competition with immobilised ligand | 1 µM | 100 |
| O=C(NCCCN1CCOCC1)c1ccc(Nc2ncc(Cl)c(-c3ccc(Cl)s3)n2)cc1 | binding, competition with immobilised ligand | 1 µM | 100 |
| CN(C)c1ncc(F)c(-c2cnn3ncccc23)n1 | binding | 1 µM | 91 |
| O=C(NCCCN1CCOCC1)c1ccc(Nc2nccc(-c3cc4ccccc4s3)n2)cc1 | binding, competition with immobilised ligand | 1 µM | 100 |
| N[C@H]1CCN(c2nccc(-c3cnn4ncccc34)n2)C1 | binding | 1 µM | 78 |
| COc1ncc2cc3ccccc3nc2c1C#N | binding, competition with immobilised ligand | 5 µM | 87 |
| COc1cnc(Nc2cccc(S(N)(=O)=O)c2)nc1N1CCN(c2ccccc2)C(=O)C1 | binding, competition with immobilised ligand | 1 µM | 96 |
| O=C(Nc1cccnn1)N1CCC(=Cc2cccc(Oc3ccc(C(F)(F)F)cn3)c2)CC1 | cell-free assay, competition with immobilised ligand | 1 µM | 100 |
| CCN1CCN(Cc2ccc(C(=O)Nc3ccc(C)c(Oc4ccc5c(c4)CC(=O)N5)c3)cc2C(F)(F)F)CC1 | binding, competition with immobilised ligand | 1 µM | 100 |
| C[C@@H]1CCN(c2nccc(-c3cnn4ncccc34)n2)C1 | binding | 1 µM | 97 |
| C[C@@H](c1cccc(C#N)c1)n1cc(Cl)cc(C(N)=O)c1=N | binding, competition with immobilised ligand | 1 µM | 94 |
| CC1CCCN1c1nccc(-c2cnn3ncccc23)n1 (stereo not shown) | binding | 1 µM | 100 |
| O=C(NCC1CCOCC1)c1n[nH]cc1NC(=O)c1c(F)cccc1F | binding, competition with immobilised ligand | 1 µM | 56 |
| CCC(=O)N[C@H]1CC[C@@H](C(=O)N(C)c2ccc(-c3nc4ccccc4o3)cc2)C1 | cell-free assay, competition with immobilised ligand | 1 µM | 85 |
| Cc1cnc(Nc2ccc(C(=O)N3CCC(N4CCCC4)CC3)cc2)nc1-c1cc2ccccc2s1 | binding, competition with immobilised ligand | 1 µM | 100 |
| CS(=O)(=O)N1CCCC(NC(=O)[C@H](CCC2CCCCC2)NC(=O)c2ccc(CNC(=O)c3cnc4ccccn34)cc2)C1 (stereo partly shown) | cell-free assay, competition with immobilised ligand | 0.1 µM | 100 |
| Nc1ncc2c(n1)-c1c([nH]c3ccc(C#CC4CC4)cc13)CCCC2 | binding, competition with immobilised ligand | 1 µM | 100 |
| COc1ccnn2ncc(-c3ccnc(N(C)C)n3)c12 | binding | 1 µM | 100 |
| O=C(Nc1cnc(Oc2ccc(F)cc2)nc1)N1CCc2ncccc2[C@@H]1c1ccc(F)cc1 | cell-free assay, competition with immobilised ligand | 1 µM | 100 |
| CN(C)c1nccc(-c2cnn3ncccc23)n1 | binding | 1 µM | 100 |
| Cn1nc(C(=O)NCc2ccc(C(=O)O)cc2)cc1-c1ccc2[nH]ccc2c1 | cell-free assay, competition with immobilised ligand | 0.1 µM | 92 |
